Here are results for 8 molecules from ChEMBL document CHEMBL3351944 (J Nat Prod, 2014).

Structures are written as SMILES.

Data set [1] deals with MCF7. Put plainly: Antiproliferative activity against human MCF7 cells assessed as growth inhibition after 72 hrs by MTS/PMS assay relative to DNSO-treated control. The format is functional. An outline of the steps: (§1)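 MCF7 cells seeded at 2000/well and left to attach overnight. Six-point curves in duplicate over 100 nM–100 μM for test compounds and 1 nM–1 μM for geldanamycin, 1% DMSO final, 72 h at 37 °C. Growth read by MTS/PMS and normalized to 1% DMSO controls. At least two independent experiments; nonlinear regression gave IC50 and % inhibition.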

In data set [2] the test system is MCF7. The experiment in a line: Antiproliferative activity against human MCF7 cells assessed as growth inhibition after 72 hrs by MTS/PMS assay. The format is functional, cell-based. To be noted: MCF7, 72 h. The method in brief:
as §1

Data set [3] concerns MDCK. Put plainly: Apparent permeability from basolateral side to apical in verapamil pretreated MDCK cells expressing MDR1 at 10 uM after 60 mins by LC/MS analysis. The format is ADME, cell-based, Canis lupus familiaris. The note with it: dog, 1 h.
Data set [4] relates to MDCK. The experiment in a line: Apparent permeability from basolateral side to apical in MDCK cells expressing MDR1 at 10 uM after 60 mins by LC/MS analysis. The format is ADME, cell-based, Canis lupus familiaris. The note with it: dog, 1 h.
The target of data set [5] is T1, Kappa-type opioid receptor (Homo sapiens, UniProt P41145). Put plainly: Agonist activity at human kappa opioid receptor expressed CHO cells co-expressing Galphaq16 assessed as calcium mobilization by fluorescence assay. The format is functional, cell-based. An outline of the steps: (§2)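 CHO cells stably expressing KOP and Gαq16, grown overnight at 37 °C. Loaded with Calcium 5 dye in HBSS with 20 mM HEPES, 0.25% BSA, 1% DMSO, […], 1 h at 37 °C. Compounds added as 10× dilutions, top 10 μM. Fluorescence change over baseline recorded for 60 s. 10-point curves in duplicate, n = 2. Nonlinear regression gave EC50 and Emax.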
(A change in cytosolic calcium serves as a functional read-out for many receptors and channels.)

The target in data set [6] is T1, Kappa-type opioid receptor. Put plainly: Agonist activity at human kappa opioid receptor expressed CHO cells co-expressing Galphaq16 assessed as calcium mobilization by fluorescence assay relative to (-)-U69593. The format is functional, cell-based. The method in brief: as §2

T1 sequence (P41145 whole entry): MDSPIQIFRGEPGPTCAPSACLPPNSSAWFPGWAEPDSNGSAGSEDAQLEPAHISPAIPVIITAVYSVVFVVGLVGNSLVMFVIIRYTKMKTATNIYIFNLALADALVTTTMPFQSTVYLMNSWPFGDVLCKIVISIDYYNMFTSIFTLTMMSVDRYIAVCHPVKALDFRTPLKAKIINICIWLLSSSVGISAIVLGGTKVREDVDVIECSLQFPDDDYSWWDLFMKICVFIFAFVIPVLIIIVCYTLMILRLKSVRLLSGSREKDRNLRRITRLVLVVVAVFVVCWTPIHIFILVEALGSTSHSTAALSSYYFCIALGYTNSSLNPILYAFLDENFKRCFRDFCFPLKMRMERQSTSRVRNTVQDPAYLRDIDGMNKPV

In the case of `O=C1C=CC(=O)C=C1` [BENZOQUINONE], in the data set on MCF7 [1], the “inhibition (INH)” value stood at 85%. Also, in the data set with MCF7 [2], the IC50 (commonly the concentration at which inhibition is half-maximal) was determined as 2570 nM.
For `COc1cc2nc(N3CCN(C(=O)c4ccco4)CC3)nc(N)c2cc1OC` [PRAZOSIN], the permeability with MDCK [3] was found to be 35.5%; in the data set on MDCK [4] it was 6.7%.
`COC(=O)[C@@H]1C[C@H](OC(C)=O)C(=O)[C@H]2[C@@]1(C)CC[C@H]1C(=O)O[C@H](CC3=CC(=O)C(OC)=C(OC)C3=O)C[C@]21C`: the permeability with MDCK [3] was determined as 47.2%; with MDCK [4] it was 5%. Further, the “inhibition (INH)” value in the data set on MCF7 [1] came to 86%. In addition, in the data set with MCF7 [2], the IC50 came out at 2700 nM. For the same molecule, the EC50 (in general, the concentration that produces a half-maximal response) in data set [5] was over 10000 nM.
Take `Cn1c(=O)c2c(ncn2C)n(C)c1=O` [CAFFEINE]: the values for the permeability in the data set on MDCK [3] and in the data set with MDCK [4] were 73% and 85.9%, respectively.
On to `COC(=O)[C@@H]1C[C@H](OC(C)=O)C(=O)[C@H]2[C@@]1(C)CC[C@H]1C(=O)O[C@H](CC3=CC(=O)C=CC3=O)C[C@]21C`, for which the “inhibition (INH)” value in the data set with MCF7 [1] turned out to be 77%. In data set [6], the Emax (as a rule, the size of the effect at its maximum, as opposed to the concentration needed) came to 27%. Further, the IC50 in the data set on MCF7 [2] worked out at 6540 nM. Besides, the EC50 in data set [5] worked out at 2500 nM.
For the molecule `COC(=O)[C@@H]1C[C@H](OC(C)=O)C(=O)[C@H]2[C@@]1(C)CC[C@H]1C(=O)O[C@H](CC3=CC(=O)C(OC)=CC3=O)C[C@]21C`, the values for the permeability with MDCK [3] and in the data set with MDCK [4] were 38.4% and 9.7%, respectively. For the same molecule, the “inhibition (INH)” value in the data set on MCF7 [1] stood at 83%. For the same molecule, the IC50 in the data set on MCF7 [2] came to 5840 nM. Further, in data set [5], the EC50 was over 10000 nM.
Take `COC(=O)[C@@H]1C[C@H](OC(C)=O)C(=O)[C@H]2[C@@]1(C)CC[C@H]1C(=O)O[C@H](c3ccoc3)C[C@]21C` [SALVINORIN A]: the permeability in the data set with MDCK [3] amounted to 54.2%; with MDCK [4], 21.2%. The half-inhibitory concentration (IC50) in the data set with MCF7 [2] was over 100000 nM.
For `COC1=C2C[C@@H](C)C[C@H](OC)[C@H](O)[C@@H](C)/C=C(\C)[C@H](OC(N)=O)[C@@H](OC)/C=C\C=C(/C)C(=O)NC(=CC1=O)C2=O` [GELDANAMYCIN], in the data set with MCF7 [1], the “inhibition (INH)” value came to 81%. The IC50 in the data set with MCF7 [2] stood at 40 nM.
